Measured values: ChEMBL document CHEMBL1649151, “Urinary bactericidal activity of Doripenem versus that of levofloxacin in patients with complicated urinary tract infections or pyelonephritis” (Antimicrob Agents Chemother, 2009)
Values after ≈ are worked out from the molar mass of the structure shown.

What was measured:
[1] = system: Escherichia coli; assay: Antimicrobial activity against Escherichia coli 1821385 B-C isolated from patient with pyelonephritis assessed as >3-log reduction in urinary bacterial titer after 20 hrs; assay type: functional, Urine
Method in brief: (§1)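 Urine was collected on day 3 of i.v. therapy (steady state) over 4-h intervals from infusion start (0–4 to 20–24 h), stored at –80°C and sterile filtered. It was serially diluted twofold (1:0 up to 1:131,072) in the patient's own pre-dose drug-free urine. Microdilution used a final inoculum of 1.0 x 10^6 to 9.5 x 10^6 CFU/ml, incubated 18 h at 37°C in air. 10 µl was subcultured onto 5% blood Columbia agar for 24 h at 37°C. The bactericidal endpoint was >99.9% (>3-log) kill, reported as a reciprocal titer.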

[2] = system: Escherichia coli; assay: Antimicrobial activity against Escherichia coli 2062717 B-P isolated from patient with pyelonephritis assessed as >3-log reduction in urinary bacterial titer after 24 hrs; assay type: functional, Urine
[3] = system: Escherichia coli; assay: Antimicrobial activity against Escherichia coli 1780063 B-A isolated from patient with pyelonephritis assessed as >3-log reduction in urinary bacterial titer after 4 hrs; assay type: functional, Urine
Method in brief: (§2)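 Urine was collected before dosing and on day 3 of i.v. therapy (steady state), in 4-h intervals from infusion start (0–4 to 20–24 h), stored at −80°C and sterile filtered. It was serially diluted twofold (1:0 to 1:131,072) in the patient's drug-free pre-dose urine. Microdilution used an inoculum of 1.0 x 10^6–9.5 x 10^6 CFU/ml, incubated 18 h at 37°C, then subcultured 24 h on blood agar. The endpoint was >99.9% kill, reported as reciprocal titer.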

[4] = system: Escherichia coli; assay: Antimicrobial activity against Escherichia coli 1889645 B-I isolated from patient with pyelonephritis assessed as >3-log reduction in urinary bacterial titer after 24 hrs; assay type: functional, Urine; method in brief: as §1
[5] = system: Escherichia coli; assay: Antimicrobial activity against Escherichia coli 1949825 B-K isolated from patient with pyelonephritis assessed as >3-log reduction in urinary bacterial titer after 8 hrs; assay type: functional, Urine
Method in brief: (§3)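 Patient urine was collected on day 3 of i.v. therapy (steady state) over 4-h intervals after infusion start, stored at –80°C, and sterile filtered. It was twofold serially diluted (1:0 to 1:131,072) in the patient's own pre-dose drug-free urine, inoculated to 1.0 x 10^6–9.5 x 10^6 CFU/ml, and incubated for 18 h at 37°C. Subcultures were grown on blood agar for 24 h. The UBT is the reciprocal of the highest dilution giving >99.9% kill.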

[6] = system: Escherichia coli; assay: Antimicrobial activity against Escherichia coli 1949826 B-L isolated from patient with pyelonephritis by Etest; assay type: functional
[7] = system: Escherichia coli; assay: Antimicrobial activity against Escherichia coli 1889645 B-I isolated from patient with pyelonephritis assessed as >3-log reduction in urinary bacterial titer after 20 hrs; assay type: functional, Urine; method in brief: as §1
[8] = system: Escherichia coli; assay: Antimicrobial activity against Escherichia coli 1949825 B-K isolated from patient with pyelonephritis assessed as >3-log reduction in urinary bacterial titer after 16 hrs; assay type: functional, Urine; method in brief: as §3
[9] = system: Escherichia coli; assay: Antimicrobial activity against Escherichia coli 1780063 B-A isolated from patient with pyelonephritis by Etest; assay type: functional
[10] = system: Escherichia coli; assay: Antimicrobial activity against Escherichia coli 1889645 B-I isolated from patient with pyelonephritis by Etest; assay type: functional
[11] = system: Escherichia coli; assay: Antimicrobial activity against Escherichia coli 1949826 B-L isolated from patient with pyelonephritis assessed as >3-log reduction in urinary bacterial titer after 4 hrs; assay type: functional, Urine; method in brief: as §3
[12] = system: Escherichia coli; assay: Antimicrobial activity against Escherichia coli 2297257 B-W isolated from patient with pyelonephritis assessed as >3-log reduction in urinary bacterial titer after 12 hrs; assay type: functional, Urine
[13] = system: Escherichia coli; assay: Antimicrobial activity against Escherichia coli 1821385 B-C isolated from patient with pyelonephritis assessed as >3-log reduction in urinary bacterial titer after 16 hrs; assay type: functional, Urine; method in brief: as §1
[14] = system: Escherichia coli; assay: Antimicrobial activity against Escherichia coli 1889645 B-I isolated from patient with pyelonephritis assessed as >3-log reduction in urinary bacterial titer after 16 hrs; assay type: functional, Urine; method in brief: as §1
[15] = system: Escherichia coli; assay: Antimicrobial activity against Escherichia coli 2297257 B-W isolated from patient with pyelonephritis assessed as >3-log reduction in urinary bacterial titer after 24 hrs; assay type: functional, Urine
[16] = system: Staphylococcus epidermidis; assay: Antimicrobial activity against Staphylococcus epidermidis 1949822 B-J isolated from patient with pyelonephritis assessed as >3-log reduction in urinary bacterial titer after 4 hrs; assay type: functional, Urine
[17] = system: Enterococcus faecalis; assay: Antimicrobial activity against Enterococcus faecalis 2215767-10 B-S isolated from patient with pyelonephritis assessed as >3-log reduction in urinary bacterial titer after 16 hrs; assay type: functional, Urine; method in brief: as §2
[18] = system: Staphylococcus epidermidis; assay: Antimicrobial activity against Staphylococcus epidermidis 2297262-9 B-V isolated from patient with pyelonephritis assessed as >3-log reduction in urinary bacterial titer after 8 hrs; assay type: functional, Urine
[19] = system: Pseudomonas aeruginosa; assay: Antimicrobial activity against Pseudomonas aeruginosa 1821383 B-E isolated from patient with pyelonephritis assessed as >3-log reduction in urinary bacterial titer after 24 hrs; assay type: functional, Urine
[20] = system: Pseudomonas aeruginosa; assay: Antimicrobial activity against Pseudomonas aeruginosa 2062713 B-Q isolated from patient with pyelonephritis assessed as >3-log reduction in urinary bacterial titer after 12 hrs; assay type: functional, Urine
[21] = system: Escherichia coli; assay: Antimicrobial activity against Escherichia coli 1889647 B-H isolated from patient with pyelonephritis assessed as >3-log reduction in urinary bacterial titer after 12 hrs; assay type: functional, Urine; method in brief: as §1
[22] = system: Escherichia coli; assay: Antimicrobial activity against Escherichia coli 1780064 A-X isolated from patient with pyelonephritis assessed as >3-log reduction in urinary bacterial titer after 12 hrs; assay type: functional, Urine; method in brief: as §2
[23] = system: Escherichia coli; assay: Antimicrobial activity against Escherichia coli 1780064 A-X isolated from patient with pyelonephritis assessed as >3-log reduction in urinary bacterial titer after 16 hrs; assay type: functional, Urine; method in brief: as §2
[24] = system: Staphylococcus epidermidis; assay: Antimicrobial activity against Staphylococcus epidermidis 2297262-9 B-V isolated from patient with pyelonephritis assessed as >3-log reduction in urinary bacterial titer after 24 hrs; assay type: functional, Urine
[25] = system: Escherichia coli; assay: Antimicrobial activity against Escherichia coli 1655646 A-Y isolated from patient with pyelonephritis assessed as >3-log reduction in urinary bacterial titer after 8 hrs; assay type: functional, Urine; method in brief: as §2
[26] = system: Staphylococcus aureus; assay: Antimicrobial activity against Staphylococcus aureus 2215767-9 B-S isolated from patient with pyelonephritis assessed as >3-log reduction in urinary bacterial titer after 24 hrs; assay type: functional, Urine
[27] = system: Staphylococcus epidermidis; assay: Antimicrobial activity against Staphylococcus epidermidis 1949822 B-J isolated from patient with pyelonephritis assessed as >3-log reduction in urinary bacterial titer after 16 hrs; assay type: functional, Urine
[28] = system: Escherichia coli; assay: Antimicrobial activity against Escherichia coli 2062716 B-R isolated from patient with pyelonephritis assessed as >3-log reduction in urinary bacterial titer after 8 hrs; assay type: functional, Urine; method in brief: as §3
[29] = system: Pseudomonas aeruginosa; assay: Antimicrobial activity against Pseudomonas aeruginosa 2062713 B-Q isolated from patient with pyelonephritis assessed as >3-log reduction in urinary bacterial titer after 16 hrs; assay type: functional, Urine
[30] = system: Pseudomonas aeruginosa; assay: Antimicrobial activity against Pseudomonas aeruginosa 1821383 B-E isolated from patient with pyelonephritis assessed as >3-log reduction in urinary bacterial titer after 20 hrs; assay type: functional, Urine
[31] = system: Escherichia coli; assay: Antimicrobial activity against Escherichia coli 1655646 A-Y isolated from patient with pyelonephritis assessed as >3-log reduction in urinary bacterial titer after 12 hrs; assay type: functional, Urine; method in brief: as §2
[32] = system: Staphylococcus aureus; assay: Antimicrobial activity against Staphylococcus aureus 1889640 A-Z isolated from patient with pyelonephritis assessed as >3-log reduction in urinary bacterial titer after 8 hrs; assay type: functional, Urine
[33] = system: Staphylococcus aureus; assay: Antimicrobial activity against Staphylococcus aureus 1889640 A-Z isolated from patient with pyelonephritis assessed as >3-log reduction in urinary bacterial titer after 4 hrs; assay type: functional, Urine
[34] = system: Enterococcus faecalis; assay: Antimicrobial activity against Enterococcus faecalis 2215767-10 B-S isolated from patient with pyelonephritis assessed as >3-log reduction in urinary bacterial titer after 12 hrs; assay type: functional, Urine; method in brief: as §2

## C[C@@H](O)[C@H]1C(=O)N2C(C(=O)O)=C(S[C@@H]3CN[C@H](CNS(N)(=O)=O)C3)[C@H](C)[C@H]12 [DORIPENEM]
[1]
  urinary bactericidal titer: 8192 reciprocal titer
[2]
  urinary bactericidal titer: 2048 reciprocal titer
[3]
  urinary bactericidal titer: 4096 reciprocal titer
[4]
  urinary bactericidal titer: 4096 reciprocal titer
[5]
  urinary bactericidal titer: 4096 reciprocal titer
[6]
  MIC: 0.03 µg/mL (≈ 0.0713 µM)
[7]
  urinary bactericidal titer: 65500 reciprocal titer
[8]
  urinary bactericidal titer: 2048 reciprocal titer
[9]
  MIC: 0.03 µg/mL (≈ 0.0713 µM)
[10]
  MIC: 0.03 µg/mL (≈ 0.0713 µM)
[11]
  urinary bactericidal titer: 128 reciprocal titer
[12]
  urinary bactericidal titer: 16400 reciprocal titer
[13]
  urinary bactericidal titer: 8192 reciprocal titer
[14]
  urinary bactericidal titer: 32800 titer
[15]
  urinary bactericidal titer: 4096 reciprocal titer

## C[C@H]1COc2c(N3CCN(C)CC3)c(F)cc3c(=O)c(C(=O)O)cn1c23.C[C@H]1COc2c(N3CCN(C)CC3)c(F)cc3c(=O)c(C(=O)O)cn1c23.O [LEVOFLOXACIN]
[16]
  urinary bactericidal titer: 4 reciprocal titer
[17]
  urinary bactericidal titer: 0 reciprocal titer
[18]
  urinary bactericidal titer: 1 reciprocal titer
[19]
  urinary bactericidal titer: 16 reciprocal titer
[20]
  urinary bactericidal titer: 4 reciprocal titer
[21]
  urinary bactericidal titer: 512 reciprocal titer
[22]
  urinary bactericidal titer: 256 reciprocal titer
[23]
  urinary bactericidal titer: 128 reciprocal titer
[24]
  urinary bactericidal titer: 2 reciprocal titer
[25]
  urinary bactericidal titer: 2048 reciprocal titer
[26]
  urinary bactericidal titer: 0 reciprocal titer
[27]
  urinary bactericidal titer: 4 reciprocal titer
[28]
  urinary bactericidal titer: 512 reciprocal titer
[29]
  urinary bactericidal titer: 4 reciprocal titer
[30]
  urinary bactericidal titer: 128 reciprocal titer
[31]
  urinary bactericidal titer: 2048 reciprocal titer
[32]
  urinary bactericidal titer: 128 reciprocal titer
[33]
  urinary bactericidal titer: 256 reciprocal titer
[34]
  urinary bactericidal titer: 1 reciprocal titer
